The source made the active and inactive calls. The calls are words filed in the database; no cut-off is given here.
How the values were obtained:
[1] = test system: Radical scavenging activity; assay: Antioxidant activity assessed by DPPH radical scavenging assay; type: functional
Method in brief: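 Test samples at several concentrations in EtOH mixed 1:1 by volume with a 200 μM DPPH solution in EtOH. After 1 min shaking, incubated 30 min at room temperature in the dark, then A517 read. Sample-only wells without DPPH corrected for colour. Done in triplicate, reported as mean ± SD. IC50 is the sample concentration scavenging 50% of DPPH.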

[2] = Antioxidant activity assessed by ORAC assay; type: functional
Method in brief: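 Samples at several concentrations combined with potassium phosphate buffer (7.5 mM as added) and sodium fluorescein probe (63 nM as added), then preincubated 5 min at 37 °C. Reaction started with AAPH (12.8 mM as added). Fluorescence (ex 485/em 538 nm) read every 2 min until decay neared zero. Trolox standard. Done in triplicate, reported as mean ± SD in μmol Trolox equivalents per μmol sample.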

RAW = assay: Inhibition of LPS and IFN-gamma-activated NO production in murine RAW 264.7 cells; conditions: Mus musculus
[3] = Cytotoxicity against murine RAW 264.7 cells by MTT assay; type: cell-based; conditions: mouse
Method in brief: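 MTT viability measured in RAW 264.7 cultures from the LPS/IFN-γ-stimulated NO assay, in duplicate, to flag cytotoxic concentration ranges.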

| Structure (SMILES) | IC50 [1] [µM] | IC50 (RAW) [µM] | Activity [2] | Activity [3] |
| --- | --- | --- | --- | --- |
| COc1cc(O)cc(CCc2ccc(O)c(OC)c2)c1 [GIGANTOL] | 56.4 | 32.9 | Active | – |
| COc1ccc(CCc2cc(OC)c(O)c(OC)c2)cc1OC | 14 | – | Active | Toxic |
| Cc1cc(C(C)(C)C)c(O)c(C(C)(C)C)c1 [BUTYLATED HYDROXYTOLUENE] | 90.9 | – | – | – |
| COc1cc(O)cc2c1-c1c(O)ccc(O)c1C2=O | 16.2 | 13.4 | Active | – |
| COc1ccc(CCc2cc(OC)c(OC)c(OC)c2)cc1OC | > 200 | 48.2 | inactive | – |
| COc1cc(CCc2cc(OC)c(OC)c(OC)c2)ccc1O | 21.8 | – | Active | Toxic |
| COc1cccc(CCc2cc(O)c(O)c(OC)c2)c1 | 40.3 | – | – | – |
| O=C1O[C@H]([C@@H](O)CO)C(O)=C1O [ASCORBIC ACID] | 18 | – | – | – |

Second part, led by results:

| IC50 [1] [µM] | IC50 (RAW) [µM] | Structure (SMILES) | Activity [2] | Activity [3] |
| --- | --- | --- | --- | --- |
| – | 23.5 | Oc1ccc(/C=C/c2cc(O)cc(O)c2)cc1 [RESVERATROL] | – | – |
| 14.5 | 36.8 | COc1cc(CCc2cc(OC)c(O)c(OC)c2)ccc1O [MOSCATILIN] | Active | – |
| 19.9 | 15.3 | COc1cc(CC(O)c2cc(OC)c(O)c(OC)c2)ccc1O (stereo not given) [NOBILIN D] | Active | – |
| > 200 | 38.1 | COc1cc(O)cc2c1-c1ccc(O)cc1C2=O [NOBILONE] | Active | – |
| 21 | 19.2 | COc1cccc(CCc2cc(OC)c(O)c3c2C(Cc2cccc(OC)c2)c2cc(O)c(O)c(OC)c2O3)c1 (stereo not given) [NOBILIN E] | – | – |

Source: ChEMBL document CHEMBL1138407, “Bioactive bibenzyl derivatives and fluorenones from Dendrobium nobile” (J Nat Prod, 2007)
